Laboratory results from ChEMBL document CHEMBL4266056, “Discovery and Pharmacology of a Novel Somatostatin Subtype 5 (SSTR5) Antagonist: Synergy with DPP-4 Inhibition” (ACS Med Chem Lett, 2018).

Key:
[1] = target: T1, Somatostatin receptor type 5 (Homo sapiens, UniProt P35346); assay: Displacement of (3-125I-Tyr11)-SRIF-28 from human SSTR5 expressed in CHO-K1 cell membranes by filtration binding assay
[2] = target: T2, Somatostatin receptor type 5 (Mus musculus, UniProt O08858); assay: Displacement of (3-125I-Tyr11)-SRIF-28 from mouse SSTR5 expressed in CHO-K1 cell membranes by filtration binding assay
T2 sequence (O08858 whole entry): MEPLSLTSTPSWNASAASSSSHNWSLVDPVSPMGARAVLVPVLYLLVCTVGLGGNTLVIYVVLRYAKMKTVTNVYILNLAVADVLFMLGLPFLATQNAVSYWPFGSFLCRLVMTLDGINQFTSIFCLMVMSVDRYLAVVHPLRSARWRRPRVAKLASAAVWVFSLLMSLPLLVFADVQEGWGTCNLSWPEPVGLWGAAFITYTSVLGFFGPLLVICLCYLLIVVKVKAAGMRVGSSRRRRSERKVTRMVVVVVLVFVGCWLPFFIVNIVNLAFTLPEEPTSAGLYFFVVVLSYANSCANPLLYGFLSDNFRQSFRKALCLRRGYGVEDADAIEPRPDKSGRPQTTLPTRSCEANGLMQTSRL

[3] = target: T1, Somatostatin receptor type 5; assay: Antagonist activity at human SSTR5 expressed in CHO-K1 cell membranes assessed as reduction in SST-28-induced inhibition of forskolin-stimulated cAMP accumulation by LANCE assay; assay type: functional, cell-based
[4] = target: T2, Somatostatin receptor type 5; assay: Antagonist activity at mouse SSTR5 expressed in CHO-K1 cell membranes assessed as reduction in SST-28-induced inhibition of forskolin-stimulated cAMP accumulation by LANCE assay; assay type: functional, cell-based
[5] = target: Voltage-gated inwardly rectifying potassium channel KCNH2 (Homo sapiens, UniProt Q12809); assay: Inhibition of MK-499 binding to human ERG
Mus musculus [6] = assay: Antidiabetic activity in HFD fed C57BL/6N mouse assessed as decrease in blood glucose AUC at 30 mg/kg administered as single oral dose pretreated for 60 mins followed by glucose challenge measured after 120 mins by OGTT; assay type: functional; set-up: scale not given: the % may be the effect or the level left
Method in brief: (§1)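 Male C57BL/6 mice were fed HFD (D12492) for 21 days, n=3. Compound was given orally 1 h before an oral glucose load, and blood glucose was followed over 0-120 min. Read-out is the decrease in glucose AUC versus vehicle.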

Mus musculus [7] = assay: Drug uptake in mouse whole blood at 30 mg/kg, po measured at […]
[8] = target: Somatostatin receptor type 3 (Homo sapiens, UniProt P32745); assay: Antagonist activity at human SSTR3 expressed in CHO-K1 cell membranes; assay type: functional, cell-based
Method in brief: (§2)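 Counter-screen by filtration membrane binding: competitive displacement of radiolabeled SST-28 from cell membranes expressing human SSTR1, SSTR2, SSTR3 or SSTR4. The IC50 is the mean of at least duplicate experiments within a maximal threefold range.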

[9] = Oral bioavailability in mouse; assay type: ADME, organism-based; conditions: in vivo
[10] = Half life in mouse; assay type: ADME, organism-based; conditions: in vivo
[11] = target: Somatostatin receptor type 1 (Homo sapiens, UniProt P30872); assay: Antagonist activity at human SSTR1 expressed in CHO-K1 cell membranes; assay type: functional, cell-based; method in brief: as §2
Mus musculus [12] = assay: Antidiabetic activity in HFD fed C57BL/6N mouse assessed as decrease in blood glucose AUC at 10 mg/kg administered as single oral dose pretreated for 60 mins followed by glucose challenge measured after 120 mins by OGTT; assay type: functional; set-up: scale not given: the % may be the effect or the level left; method in brief: as §1

Chain of Voltage-gated inwardly rectifying potassium channel KCNH2 (Q12809 whole entry): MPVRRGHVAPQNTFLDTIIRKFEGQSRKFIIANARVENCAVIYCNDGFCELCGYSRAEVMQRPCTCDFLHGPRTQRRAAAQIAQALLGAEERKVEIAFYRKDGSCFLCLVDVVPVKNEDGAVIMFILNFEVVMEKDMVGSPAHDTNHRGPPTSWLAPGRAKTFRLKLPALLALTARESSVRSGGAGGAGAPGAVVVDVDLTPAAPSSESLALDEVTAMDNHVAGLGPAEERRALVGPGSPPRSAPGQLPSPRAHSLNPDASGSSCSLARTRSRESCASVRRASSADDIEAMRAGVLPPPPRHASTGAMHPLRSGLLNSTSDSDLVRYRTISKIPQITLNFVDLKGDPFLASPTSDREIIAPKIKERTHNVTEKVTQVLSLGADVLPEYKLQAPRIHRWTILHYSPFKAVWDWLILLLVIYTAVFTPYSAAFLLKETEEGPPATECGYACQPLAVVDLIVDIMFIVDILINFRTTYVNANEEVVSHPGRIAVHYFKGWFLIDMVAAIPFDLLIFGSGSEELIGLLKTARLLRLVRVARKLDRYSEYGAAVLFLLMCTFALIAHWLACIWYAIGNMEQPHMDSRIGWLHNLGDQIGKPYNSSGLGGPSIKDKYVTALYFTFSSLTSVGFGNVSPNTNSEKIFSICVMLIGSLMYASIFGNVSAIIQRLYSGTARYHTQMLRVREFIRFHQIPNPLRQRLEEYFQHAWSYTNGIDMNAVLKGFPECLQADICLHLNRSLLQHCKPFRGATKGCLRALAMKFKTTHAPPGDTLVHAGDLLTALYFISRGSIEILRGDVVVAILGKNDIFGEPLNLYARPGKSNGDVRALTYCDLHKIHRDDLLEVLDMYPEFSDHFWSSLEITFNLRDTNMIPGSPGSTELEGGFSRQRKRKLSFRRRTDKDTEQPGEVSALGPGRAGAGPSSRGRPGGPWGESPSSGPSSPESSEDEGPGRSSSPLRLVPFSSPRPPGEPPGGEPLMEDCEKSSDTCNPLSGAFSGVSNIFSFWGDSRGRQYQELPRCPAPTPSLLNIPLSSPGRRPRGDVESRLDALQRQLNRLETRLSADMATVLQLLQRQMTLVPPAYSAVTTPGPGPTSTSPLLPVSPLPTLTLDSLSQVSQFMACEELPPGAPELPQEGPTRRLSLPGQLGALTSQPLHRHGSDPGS
T1 sequence (P35346 whole entry): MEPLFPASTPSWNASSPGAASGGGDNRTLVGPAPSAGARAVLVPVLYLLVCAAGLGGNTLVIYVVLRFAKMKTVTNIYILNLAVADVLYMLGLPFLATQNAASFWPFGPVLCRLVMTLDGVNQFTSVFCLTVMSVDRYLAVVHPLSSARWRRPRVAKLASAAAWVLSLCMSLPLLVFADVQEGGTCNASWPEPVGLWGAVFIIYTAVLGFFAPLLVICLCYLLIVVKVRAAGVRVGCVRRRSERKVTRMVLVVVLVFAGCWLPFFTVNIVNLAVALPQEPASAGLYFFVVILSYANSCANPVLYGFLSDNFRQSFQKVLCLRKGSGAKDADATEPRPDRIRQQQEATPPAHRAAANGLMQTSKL
Chain of Somatostatin receptor type 1 (P30872 whole entry): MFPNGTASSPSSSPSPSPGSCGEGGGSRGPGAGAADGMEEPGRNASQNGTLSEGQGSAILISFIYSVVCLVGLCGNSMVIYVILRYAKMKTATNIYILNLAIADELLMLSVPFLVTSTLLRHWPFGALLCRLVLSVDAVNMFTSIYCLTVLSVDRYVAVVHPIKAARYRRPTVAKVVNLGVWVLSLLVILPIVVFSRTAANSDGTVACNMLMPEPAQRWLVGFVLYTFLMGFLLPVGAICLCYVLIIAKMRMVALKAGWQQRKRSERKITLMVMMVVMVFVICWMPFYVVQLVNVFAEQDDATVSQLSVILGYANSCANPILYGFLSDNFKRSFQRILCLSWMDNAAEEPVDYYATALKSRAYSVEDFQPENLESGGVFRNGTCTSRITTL
Chain of Somatostatin receptor type 3 (P32745 whole entry): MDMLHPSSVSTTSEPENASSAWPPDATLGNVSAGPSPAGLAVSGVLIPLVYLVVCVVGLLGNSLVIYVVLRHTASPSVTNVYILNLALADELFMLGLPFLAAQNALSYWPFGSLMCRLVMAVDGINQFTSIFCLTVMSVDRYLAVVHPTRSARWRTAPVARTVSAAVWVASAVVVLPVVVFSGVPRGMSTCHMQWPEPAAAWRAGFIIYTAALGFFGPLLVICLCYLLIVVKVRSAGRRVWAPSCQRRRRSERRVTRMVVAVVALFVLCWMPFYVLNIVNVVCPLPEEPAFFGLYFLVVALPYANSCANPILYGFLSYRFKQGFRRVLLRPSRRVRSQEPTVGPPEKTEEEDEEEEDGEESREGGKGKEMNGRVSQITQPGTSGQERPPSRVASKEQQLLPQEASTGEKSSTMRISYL

Structure (SMILES) | IC50 [1] [nM] | IC50 [2] [nM] | IC50 [3] [nM] | IC50 [4] [nM] | concentration at […] (Mus musculus [7]) [nM] | IC50 [8] [nM] | bioavailability [9] [%] | half-life [10] [h] | IC50 [11] [nM] | IC50 [5] [nM] | Activity (Mus musculus [6]) [%] | Activity (Mus musculus [12]) [%]
CCOc1cc(CN2CCC3(CC2)NC(=O)NC3=O)cc(OCC)c1-c1ccc(F)cc1 | 83 | 32 | 110 | 7.4 | 460 |  |  |  |  | 25000 | 54 | 
CCOc1cc(CN2CCC3(CC2)CC(Cc2ccc(F)cc2)C(=O)O3)cc(OCC)c1-c1ccc(F)cc1 (racemic) | 1.6 | 2.5 | 67 |  |  |  |  |  |  |  |  | 
CCOc1cc(CN2CC[C@H]3C(Nc4nc5ccc(C(=O)O)cc5o4)CC[C@H]32)cc(OCC)c1-c1ccc(F)cc1 (relative stereo) | 2.5 | 16 | 4.5 | 6.1 | 760 |  | 48 | 1.7 | 6000 | 15000 | 56 | 
CCOc1cc(CN2CCC3(CC2)CCN(S(=O)(=O)c2cccnc2)CC3)cc(OCC)c1-c1ccc(F)cc1 | 13 |  | 26 |  |  |  |  |  |  | 210 |  | 
CCOc1cc(CN2CCC(C3CCN(S(=O)(=O)c4ccccc4)CC3)CC2)cc(OCC)c1-c1ccc(F)cc1 | 0.7 | 0.8 | 8.6 | 28 | 92 |  | 13 |  |  | 220 | 60 | 

More lines, main results first:

IC50 [1] [nM] | IC50 [2] [nM] | IC50 [3] [nM] | IC50 [4] [nM] | concentration at […] (Mus musculus [7]) [nM] | IC50 [8] [nM] | bioavailability [9] [%] | half-life [10] [h] | IC50 [11] [nM] | Structure (SMILES) | IC50 [5] [nM] | Activity (Mus musculus [6]) [%] | Activity (Mus musculus [12]) [%]
21 | 13 | 73 |  |  |  |  |  |  | CCOc1cc(CN2CCC(Oc3nccc(Cl)n3)CC2)cc(OCC)c1-c1ccc(F)cc1 |  |  | 
7.6 | 2.7 | 247 | 98 |  | 119 |  |  |  | CCOc1cc(CN2CCC(c3ncc(-c4ccc(F)cc4)[nH]3)CC2)cc(OCC)c1-c1ccc(F)cc1 | 260 |  | 
2.9 | 0.6 | 67.8 | 7.1 |  |  |  |  |  | CCOc1cc(CN2CCC(COc3cccc4cccnc34)CC2)cc(OCC)c1-c1ccc(F)cc1 | 210 |  | 
1.3 | 1 | 3.1 | 2.7 |  |  |  |  | < 300 | CCOc1cc(CN2CCC(NC(=O)c3cncc(C)c3)CC2)cc(OCC)c1-c1ccc(F)cc1 | 1690 |  | 87
